Compound activity as filed in PubChem.
The list is not random: actives were taken first. Their share in the collection is about 4.5%.
AHR activator – human AHR activation | P35869 | AHR-responsive luciferase reporter cells, luminescence | activation, % at 5 µM | actives 2.5% (n = 320,000) | AID 2796; in the data active = activation above about 47%
PERK inhibitor – blocks human PERK kinase | Q9NZJ5 | CHO PERK-DD fusion, SEAP luminescence translation reporter | inhibition, % at 5.6 µM | actives 0.17% (n = 220,000) | AID 1416;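 active = inhibition above the mean inhibition of all tested compounds plus 3 SD, set separately per screening campaign, cut at about 2.9% in these data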;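 note: PERK kinase domain activated by AP20187 dimerizer at 100 nM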
NF-kB neuron act – NF-kB expression increase, human neuronal cells; NF-kB reporter expression; hits give high values; fold change at 12.5 µM; actives 1.6% (n = 190,000); AID 1239; in the data active = fold change above about 3.3
MDM2 E3 inh – Mdm2 E3 ligase (human) inhibition. Q00987. AID 1230. signal enhancement, % at 5 µM. actives 0.11% (n = 210,000). cell-based MDM2 ubiquitination luciferase reporter, 2 h; 0 = plate control, 100 = twice control, blank-subtracted;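 active = signal enhancement of 30% or more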;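 note: luminescence tracks abundance of the self-degrading MDM2-luciferase fusion protein; higher signal means inhibition of MDM2 E3 ligase activity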
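Test system: stable mammalian line carrying autodegrading MDM2–luciferase fusion reporter; quantity: 2000 cells in each well; times: 4 h cell settling then 2 h compound exposure, 37 °C; detection: luminescence with SteadyLite reagent, 15 min at room temperature; evaluation: percent signal gain over controls, blank-subtracted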
STAT1 activator – STAT1 signaling activation; NIH 3T3 STAT1-luciferase reporter, IFN-gamma, luminescence; 100% = IFN-gamma alone, no compound; actives 2.6% (n = 200,000); activation (% of control), % at 5.5 µM;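 active = activation above the screen-wide mean activation plus 3 SD, cut at about 130% in these data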
APP 5'UTR act – activates APP 5'UTR luciferase reporter | actives 1% (n = 190,000) | activation, % at 2 µM | SH-SY5Y APP 5'UTR luciferase reporter, luminescence; zero percent = DMSO vehicle wells | AID 1276;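 active = activation above a set limit, based on mean plus 3 SD of controls, cut at about 140% in these data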
Numbers stand for hits.

`O=C(CNC(=O)c1ccc([N+](=O)[O-])cc1)c1ccccc1` gave AHR activator inactive, PERK inhibitor inactive, NF-kB neuron act inactive, MDM2 E3 inh inactive, STAT1 activator 134.3 and APP 5'UTR act inactive.
Screening C[C@H]1O[C@H](O[C@H]2[C@H](O)[C@@H](O)[C@@H](O[C@H]3[C@H](O)[C@@H](O)C(O)O[C@@H]3CO)O[C@@H]2CO)[C@H](O)[C@@H](O)[C@@H]1N[C@H]1C=C(CO)[C@@H](O)[C@H](O)[C@H]1O (stereo partly specified) returned AHR activator inactive and PERK inhibitor inactive.
Screening Cc1ccc(NC(=O)Cc2ccc(-c3ccccc3)cc2)nc1 returned AHR activator inactive.
c1ccc2c(c1)oc1c(NCC3CCCO3)ncnc12 (stereo unspecified) was read as AHR activator inactive, PERK inhibitor inactive, NF-kB neuron act inactive, MDM2 E3 inh inactive, STAT1 activator inactive and APP 5'UTR act inactive.
CC1CCN(c2ccccc2NC(=O)c2ccc(C#N)cc2F)CC1 was read as AHR activator 71, PERK inhibitor inactive, NF-kB neuron act inactive, MDM2 E3 inh inactive, STAT1 activator inactive and APP 5'UTR act inactive.
`O=C(NN=C1CCCC1)c1ccccc1OCCOc1ccccc1` gave AHR activator inactive, PERK inhibitor inactive, NF-kB neuron act inactive, MDM2 E3 inh inactive, STAT1 activator inactive and APP 5'UTR act inactive.
`COc1ccc(C#Cc2c(-c3ccccc3)n(C)c3ccccc23)cc1` gave AHR activator inactive.
COc1cc(/C=N/N=C2/NC(=O)C(CC(=O)O)S2)ccc1OCc1ccc(Cl)cc1 (stereo unspecified) was read as AHR activator inactive, PERK inhibitor inactive, NF-kB neuron act inactive, MDM2 E3 inh inactive, STAT1 activator 130 and APP 5'UTR act inactive.
For Cn1c(C=O)c(C#Cc2ccccc2)c2ccccc21 the results were AHR activator 72.6.
For Cn1c(=O)c2c(nc(NCC3CCCC(CN)C3)n2Cc2ccc(Cl)cc2Cl)n(C)c1=O (stereo unspecified) the results were AHR activator inactive.
For Cc1cc(C)c2nc(-c3ccccn3)cc(C(=O)N3CCCC3)c2c1 the results were AHR activator 55.9.
`CC(=O)Nc1ccc2c(c1)ncn2-c1ccc(C)cc1` gave AHR activator inactive, PERK inhibitor inactive, NF-kB neuron act 5.1, MDM2 E3 inh inactive, STAT1 activator 146 and APP 5'UTR act 225.
Screening Cc1cc(NCCCn2ccnc2)n2ncc(-c3ccccc3)c2n1 returned AHR activator inactive, PERK inhibitor inactive, NF-kB neuron act inactive, MDM2 E3 inh inactive, STAT1 activator inactive and APP 5'UTR act inactive.
Cc1cccc(/C=N\NC(=O)c2ccccc2-n2cccc2)c1 was read as AHR activator inactive, PERK inhibitor inactive, NF-kB neuron act inactive, MDM2 E3 inh inactive, STAT1 activator inactive and APP 5'UTR act inactive.
`c1ccc(-c2cc(-c3nc4ccccc4[nH]3)c3ccccc3n2)cc1` gave AHR activator 52.0, PERK inhibitor inactive, NF-kB neuron act inactive, MDM2 E3 inh inactive, STAT1 activator inactive and APP 5'UTR act inactive.
For CNC(=O)c1sc(N2N=C3/C(=C/c4ccccc4)CCCC3C2c2ccccc2)nc1C (stereo unspecified) the results were AHR activator inactive, PERK inhibitor inactive, NF-kB neuron act inactive, MDM2 E3 inh inactive, STAT1 activator inactive and APP 5'UTR act inactive.
Screening Cc1cccc(NC(=S)NC(=O)c2ccc(Br)o2)c1C returned AHR activator inactive, PERK inhibitor inactive, NF-kB neuron act inactive, MDM2 E3 inh inactive, STAT1 activator inactive and APP 5'UTR act inactive.
`CCc1ccc(NC(=O)CSc2nnc(-c3cnccn3)n2C)cc1` gave AHR activator inactive.
`CC(C)(C)c1ccc(-c2ccc3c(c2)S(=O)(=O)c2ccccc2C3=O)cc1` gave AHR activator inactive.
For COc1ccc(CNc2ncc(-c3ccc(F)cc3)n2C)cc1OC the results were AHR activator inactive.
COc1cc(C(=O)Nc2cc(C)ccn2)cc(OC)c1OC was read as AHR activator 56.1, PERK inhibitor inactive, NF-kB neuron act inactive, MDM2 E3 inh inactive, STAT1 activator inactive and APP 5'UTR act inactive.
`CC(C(=O)Nc1ccc(F)c(F)c1F)N(C)CCOc1ccccc1` (stereo unspecified) gave AHR activator inactive.
`CCCCNC(=O)c1cccc(C(=O)NCCCC)c1` gave AHR activator inactive, PERK inhibitor inactive, NF-kB neuron act inactive, MDM2 E3 inh inactive, STAT1 activator inactive and APP 5'UTR act inactive.
For c1ccc(-n2ncc3c(NCC4CCCO4)ncnc32)cc1 (stereo unspecified) the results were AHR activator inactive, PERK inhibitor inactive, NF-kB neuron act inactive, MDM2 E3 inh inactive, STAT1 activator 129 and APP 5'UTR act inactive.
Screening O=c1c(-c2ccc(O)cc2)coc2cc(O)cc(O)c12 returned AHR activator inactive and MDM2 E3 inh inactive.
For COc1ccc(C2Nc3ccccc3C(=O)N2c2ccc(C)cc2)cc1COc1ccccn1 (stereo unspecified) the results were AHR activator inactive, PERK inhibitor inactive, NF-kB neuron act inactive, MDM2 E3 inh inactive, STAT1 activator 131 and APP 5'UTR act inactive.
For CCOc1ccccc1N1CCN(C(=O)CSc2ccc3c(c2)OCCO3)CC1 the results were AHR activator inactive.
O=C1c2ccccc2-c2nnc(-c3ccccc3)cc21 was read as AHR activator inactive, PERK inhibitor inactive, NF-kB neuron act 3.3, MDM2 E3 inh inactive, STAT1 activator inactive and APP 5'UTR act inactive.
`Fc1cccc(-c2cc3nc4c(c(NCc5ccco5)n3n2)CCCC4)c1` gave AHR activator inactive, PERK inhibitor inactive, NF-kB neuron act 4.6, MDM2 E3 inh inactive, STAT1 activator 143 and APP 5'UTR act 166.
Screening COc1ccc(Br)cc1/C=C/C(=O)Nc1ccc2ccccc2c1 returned AHR activator 49.8, PERK inhibitor inactive, NF-kB neuron act inactive, MDM2 E3 inh inactive, STAT1 activator inactive and APP 5'UTR act inactive.
Screening CCCCN1C(=O)C(=O)N(CC(=O)Nc2ccccc2C(=O)OCC)C1=O returned AHR activator inactive.
Cc1cc(C(=O)CN2C(=O)C3CC=CCC3C2=O)c(C)n1-c1ccccc1 (stereo unspecified) was read as AHR activator inactive, PERK inhibitor inactive, NF-kB neuron act inactive, MDM2 E3 inh inactive, STAT1 activator 138 and APP 5'UTR act 184.
For COc1ccc(C2C(C(=O)N3CCOCC3)CCC(=O)N2c2cc(OC)c(OC)c(OC)c2)cc1 (stereo unspecified) the results were AHR activator inactive, PERK inhibitor inactive, NF-kB neuron act inactive, MDM2 E3 inh inactive, STAT1 activator inactive and APP 5'UTR act inactive.
`COc1ccc(C(=O)NNC(=S)Nc2ccccc2)cc1` gave AHR activator inactive, PERK inhibitor inactive, NF-kB neuron act 6.5, MDM2 E3 inh inactive, STAT1 activator 130 and APP 5'UTR act 141.
Brc1ccc(COc2ncnc3ccccc23)cc1 was read as AHR activator inactive, PERK inhibitor inactive, NF-kB neuron act inactive, MDM2 E3 inh inactive, STAT1 activator inactive and APP 5'UTR act inactive.
For O=C(CNc1ccccc1)c1ccc([N+](=O)[O-])cc1 the results were AHR activator 63.4, PERK inhibitor inactive, NF-kB neuron act inactive, MDM2 E3 inh inactive, STAT1 activator inactive and APP 5'UTR act inactive.
For CC(=O)Oc1cccc(C(=O)Nc2ccc(NC(=O)c3cccs3)cc2)c1 the results were AHR activator inactive.
For O=C(Nc1cccc(Cl)c1)Nc1sccc1-c1nc2ccccc2s1 the results were AHR activator 48.7, PERK inhibitor inactive and MDM2 E3 inh inactive.
